The target in test [1] is T1, Glucose-dependent insulinotropic receptor (Homo sapiens, UniProt Q8TDV5).
T1 sequence (Q8TDV5 whole entry): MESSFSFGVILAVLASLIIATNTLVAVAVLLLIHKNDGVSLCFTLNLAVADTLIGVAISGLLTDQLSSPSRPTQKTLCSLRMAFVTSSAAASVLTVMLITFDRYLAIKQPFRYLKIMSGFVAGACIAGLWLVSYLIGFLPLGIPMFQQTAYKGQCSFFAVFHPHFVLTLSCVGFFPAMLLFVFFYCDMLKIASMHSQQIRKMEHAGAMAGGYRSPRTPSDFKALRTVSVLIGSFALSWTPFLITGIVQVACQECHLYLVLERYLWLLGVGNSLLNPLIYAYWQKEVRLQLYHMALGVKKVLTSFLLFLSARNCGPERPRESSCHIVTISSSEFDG
The test can be described thus: Agonist activity at human GPR119 expressed in CHOK1 cells assessed as cAMP accumulation after 1 hr by ultra LANCE assay. Format: functional, cell-based. Summed up: (§1)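 hGPR119-transfected cells were centrifuged and resuspended in cAMP assay buffer (HBSS, 0.1% BSA, 0.5 mM IBMX). They were treated with compounds over a concentration range for 1 h. Eu-cAMP tracer and ULight anti-cAMP lysis solutions were then added, with 1 h at room temperature. LANCE Ultra TR-FRET read, triplicates per concentration. EC50 is the concentration giving 50% cAMP stimulation; %max is relative to GSK-1292263 maximal effect.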

Test [2] has as its target T2, Glucose-dependent insulinotropic receptor (Homo sapiens) (UniProt Q8TDV5).
T2 sequence (whole entry): T1 sequence (Q8TDV5 whole entry)
The experiment in a line: Agonist activity at human GPR119 expressed in CHOK1 cells assessed as cAMP accumulation after 1 hr by ultra LANCE assay relative to GSK1292263. Format: functional, cell-based. Summed up:
as §1
(cAMP levels reflect the balance of adenylyl cyclase and phosphodiesterase activity.)

Test [3] concerns Mus musculus. The test can be described thus: Antidiabetic activity in C57BL/6N mouse assessed as reduction in blood glucose AUC (0 to 120 mins) at 15 mg/kg administered as single dose after 16 hrs of starvation followed by glucose challenge at 4 hrs post dose by OGTT relative to control. Format: functional. The arrangement: scale not given: the % may be the effect or the level left. Summed up:
(§2)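 C57BL/6N mice were fasted 16 h and given a single dose: vehicle (0.5% sodium carboxymethylcellulose, 10 mL/kg), test compounds at 5 or 15 mg/kg, or metformin at 300 mg/kg. A glucose challenge (3 g/kg, oral) followed 4 h later. Blood glucose was read at 0, 15, 30, 60, 90 and 120 min for AUC0–2h. n = 8; mean ± SE versus vehicle.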

Test [4] relates to Mus musculus. The test can be described thus: Antidiabetic activity in C57BL/6N mouse assessed as reduction in blood glucose AUC (0 to 120 mins) administered as single dose after 16 hrs of starvation followed by glucose challenge at 4 hrs post dose by OGTT. Format: functional, organism-based. Summed up:
as §2

Test [5] relates to Mus musculus. The experiment in a line: Antidiabetic activity in C57BL/6N mouse assessed as reduction in blood glucose AUC (0 to 120 mins) at 5 mg/kg administered as single dose after 16 hrs of starvation followed by glucose challenge at 4 hrs post dose by OGTT relative to control. Format: functional. Also on record: scale not given: the % may be the effect or the level left. Summed up: as §2

Test [6] deals with Mus musculus. The test can be described thus: Antidiabetic activity in C57BL/6N mouse assessed as reduction in blood glucose AUC (0 to 120 mins) at 300 mg/kg administered as single dose after 16 hrs of starvation followed by glucose challenge at 4 hrs post dose by OGTT relative to control. The class given is functional. Also on record: scale not given: the % may be the effect or the level left. Summed up: as §2

Among the data in ChEMBL document CHEMBL4229527, “Design and synthesis of novel pyrimido[5,4-d]pyrimidine derivatives as GPR119 agonist for treatment of type 2 diabetes” (Bioorg Med Chem, 2018) are EC50, %max and Activity values, retold here.

Usually EC50 stands for the concentration that produces a half-maximal response.

For the compound `CC(C)(C)OC(=O)N1CCC(Nc2ncnc3c(Nc4ccc(S(C)(=O)=O)cc4)ncnc23)CC1`, the 50% effective concentration (EC50) in test [1] came to 345 nM. Also, in test [2], the %max was 61.3%.

Turning to `CC(C)(C)OC(=O)N1CCC(Oc2ncnc3c(Nc4ccc(C#N)cc4F)ncnc23)CC1`, the concentration for a half-maximal effect (EC50) in test [1] is 1000 nM. Moreover, in test [2], the %max was determined as 53.4%.

As to `CC(C)(C)OC(=O)N1[C@@H]2CC[C@H]1C[C@H](Nc1ncnc3c(Nc4ccc(S(C)(=O)=O)cc4F)ncnc13)C2`, the EC50 in test [1] came out at 452 nM. Moreover, the %max in test [2] worked out at 65.3%.

Turning to `CC(C)(C)OC(=O)N1C[C@@H]2CC[C@H]1C[C@H]2Nc1ncnc2c(Nc3ccc(C#N)cc3F)ncnc12` (relative stereo), the EC50 in test [1] was > 10000 nM. Besides, the %max in test [2] is 31.7%.

As for `CC(C)(C)OC(=O)N1[C@@H]2CC[C@H]1C[C@@H](Nc1ncnc3c(Nc4ccc(S(C)(=O)=O)cc4F)ncnc13)C2`, the Activity in the test with Mus musculus [3] is 13.5%; with Mus musculus [4], “Dose-dependent effect”; in the test on Mus musculus [5] it was 6.4%. Moreover, in test [1], the 50% effective concentration (EC50) worked out at 2.2 nM. For the same compound, in test [2], the %max was determined as 87.5%.

Consider `CC(C)(C)OC(=O)N1[C@@H]2CC[C@H]1C[C@@H](Nc1ncnc3c(Nc4ccc(S(C)(=O)=O)cc4)ncnc13)C2`, for which the half-maximal effective concentration (EC50) in test [1] is 44 nM. In addition, the %max in test [2] worked out at 72.9%.

For `CC(C)(C)OC(=O)N1CCC(Nc2ncnc3c(Nc4ccc(C#N)cc4F)ncnc23)CC1`, in test [1], the EC50 is 147 nM. Moreover, the %max in test [2] was determined as 67.2%.

As for `CC(C)(C)OC(=O)N1[C@@H]2CC[C@H]1C[C@H](Oc1ncnc3c(Nc4ccc(C#N)cc4F)ncnc13)C2`, the EC50 in test [1] was > 10000 nM. Moreover, the %max in test [2] amounted to 36.4%.

As to `CC(C)(C)OC(=O)N1[C@@H]2CC[C@H]1C[C@@H](Oc1ncnc3c(Nc4ccc(C#N)cc4F)ncnc13)C2`, the EC50 in test [1] was determined as 36 nM. The %max in test [2] was 78.9%.

For the compound `CC(C)(C)OC(=O)N1C[C@@H]2CC[C@H]1C[C@@H]2Nc1ncnc2c(Nc3ccc(S(C)(=O)=O)cc3)ncnc12` (relative stereo), the EC50 in test [1] was determined as 179 nM. Moreover, the %max in test [2] worked out at 71.8%.

As to `CC(C)(C)OC(=O)N1C[C@@H]2CC[C@H]1C[C@@H]2Nc1ncnc2c(Nc3ccc(C#N)cc3F)ncnc12` (relative stereo), the 50% effective concentration (EC50) in test [1] was found to be 49 nM. In test [2], the %max turned out to be 73.3%.

As for `CC(C)(C)OC(=O)N1[C@@H]2CC[C@H]1C[C@@H](Nc1ncnc3c(Nc4ccc(C#N)cc4F)ncnc13)C2`, the Activity in the test with Mus musculus [3] is 8.9%; with Mus musculus [4], “Dose-dependent effect”; in the test with Mus musculus [5], 3.5%. Further, in test [1], the half-maximal effective concentration (EC50) was determined as 8.1 nM. Further, the %max in test [2] was determined as 83.8%.

Consider `CC(C)(C)OC(=O)N1[C@@H]2CC[C@H]1C[C@H](Nc1ncnc3c(Nc4ccc(C#N)cc4F)ncnc13)C2`, for which, in test [1], the EC50 stood at 1700 nM. For the same compound, in test [2], the %max was 58.1%.

`CN(C)C(=N)NC(=N)N` [METFORMIN]: the Activity in the test with Mus musculus [6] turned out to be 18.2%.

Regarding `CC(C)(C)OC(=O)N1[C@@H]2CC[C@H]1C[C@H](Nc1ncnc3c(Nc4ccc(S(C)(=O)=O)cc4)ncnc13)C2`, the half-maximal effective concentration (EC50) in test [1] was 1400 nM. In addition, in test [2], the %max is 47.5%.
